# According to paper PMC7557949 (ACS Omega, 2020):
# Columns and labels:
# [1] = test system: herpes simplex virus type 1 (HSV-1); test: Plaque assay, antiviral activity against HSV-1; type: cell-based; conditions: for mean % of reduction, herpes simplex virus: nontoxic dose of compound, average of three independent measurements
# coxsackievirus B4 (CBV4) = test: Plaque assay, antiviral activity against CBV4; type: cell-based; conditions: nontoxic dose of compound; average of three independent measurements
# In short: (§1)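 Plaque reduction. Nontoxic dilutions of test compound were mixed 1:1 with virus at 1 × 105, 1 × 106 or 1 × 107, for 0.5 h at 37 °C. 10-fold dilutions went onto BGM (CBV4), FRHK4 (HAV HM 175) or Hep-2 (adenovirus 7), with 1 h adsorption at 37 °C. Overlay was 2× DMEM plus 1% agarose. Cells were formalin-fixed and crystal violet-stained, and plaques counted. Triplicate. IC50 is the half-maximal plaque-reduction concentration.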
# [2] = test system: hepatitis A virus HM 175 (HAV HM 175); test: Plaque assay, antiviral activity against HAV HM 175; type: cell-based; conditions: nontoxic dose of compound; average of three independent measurements
# In short: as §1
# [3] = test system: ED-43/SG-Feo (VYG) replicon of hepatitis C virus genotype 4a (HCVcc); test: Antiviral bioassay against ED-43/SG-Feo; type: cell-based; conditions: nontoxic dose of compound; average of three independent measurements
# In short: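 Huh 7.5 cells carrying the ED-43/SG-Feo (VYG) HCV genotype 4a subgenomic replicon were treated with the nontoxic dose of test compound. Replicon RNA copies were quantified by TaqMan qRT-PCR, and the result was expressed as percent reduction.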
# [4] = test system: adenovirus type 7 (HAdV7); test: Plaque assay, antiviral activity against adenovirus type 7; type: cell-based; conditions: nontoxic dose of compound; average of three independent measurements
# In short: as §1
# S. aureus (ATCC:6538) [5] = test: Agar well diffusion, inhibition zone; type: cell-based, Staphylococcus aureus; conditions: for zone of inhibition at 15000 µg/mL: Staphylococcus aureus, 24 h, read-out: diameter of the IZ, S. aureus (ATCC:6538); for diameter of the IZ, S. aureus (ATCC:6538): 15 mg/mL, 100 μL per well, mm ± SD
# In short: (§2)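 Agar well diffusion. Saline inoculum adjusted to McFarland 0.5 ([…]), i.e. OD 0.13 at 625 nm, and swabbed over dried agar. After 15 min drying, 6 mm wells received 100 μL of test compound at 15 mg/mL. Plates incubated at 37 °C; bacterial zones read in mm after 24 h incubation […]. Triplicate, reported as mm ± SD. Gentamicin and ampicillin served as reference drugs.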
# S. mutans (ATCC:25175) [6] = test: Agar well diffusion, inhibition zone; type: cell-based; conditions: for zone of inhibition at 15000 µg/mL: Streptococcus mutans, 24 h, read-out: diameter of the IZ, S. mutans (ATCC:25175)
# In short: as §2
# K. pneumonia (ATCC:4415) [7] = test: MIC, twofold serial dilution in agar; type: cell-based; conditions: Klebsiella pneumoniae, read-out: MIC, K. pneumonia (ATCC:4415)
# S. aureus (ATCC:6538) [8] = test: MIC, twofold serial dilution in agar; type: cell-based; conditions: Staphylococcus aureus, read-out: MIC, S. aureus (ATCC:6538)
# S. mutans (ATCC:25175) [9] = test: MIC, twofold serial dilution in agar; type: cell-based; conditions: Streptococcus mutans, read-out: MIC, S. mutans (ATCC:25175)
# [10] = target: T1, dihydrofolate reductase (DHFR) (Homo sapiens, UniProt P00374); test: DHFR inhibitor screening assay; type: biochemical; conditions: for IC50: IC50 on the DHFR, average of three measurements; for inhibition at 0.01 µg/mL: read-out: percent inhibition of DHFR at 0.01 (μg/mL); for inhibition at 0.1 µg/mL: read-out: percent inhibition of DHFR at 0.1 (μg/mL); for inhibition at 1 µg/mL: read-out: percent inhibition of DHFR at 1 (μg/mL); for inhibition at 10 µg/mL: read-out: percent inhibition of DHFR at 10 (μg/mL)
# T1 sequence (P00374 1-187): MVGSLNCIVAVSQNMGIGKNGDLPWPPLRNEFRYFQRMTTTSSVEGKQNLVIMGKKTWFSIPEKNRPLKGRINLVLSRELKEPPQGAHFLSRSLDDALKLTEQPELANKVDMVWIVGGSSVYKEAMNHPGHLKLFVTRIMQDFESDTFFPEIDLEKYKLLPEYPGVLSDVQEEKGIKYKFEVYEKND
# C. albicans (ATCC:10231) = test: Agar well diffusion, inhibition zone; type: cell-based, Candida albicans; conditions: 15 mg/mL, 100 μL per well; mm ± SD
# In short: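 Fungal plates were poured and agar dried 15 min. 6 mm wells were cut with a sterile borer and filled with 100 μL test compound solution at 15 mg/mL. Inhibition zone diameter (mm) was read after 48 h incubation. Triplicate, reported as mm ± SD.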
# E. coli (ATCC:3008) = test: Agar well diffusion, inhibition zone; type: cell-based, Escherichia coli; conditions: 15 mg/mL, 100 μL per well; mm ± SD
# In short: as §2
# K. pneumonia (ATCC:4415) [11] = test: Agar well diffusion, inhibition zone; type: cell-based, Klebsiella pneumonia; conditions: 15 mg/mL, 100 μL per well; mm ± SD
# In short: as §2
# [12] = test system: P. aeruginosa (ATCC:27853); test: Agar well diffusion, inhibition zone; type: cell-based, Pseudomonas aeruginosa; conditions: 15 mg/mL, 100 μL per well; mm ± SD
# In short: as §2
# [13] = Cytotoxicity test on Vero cell line; type: cell-based; conditions: African green monkey, uninfected Vero cells
# In short: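 Test compound was dissolved at 50 mg/mL in DMSO and decontaminated with 100× antimycotic–antibiotic mix. Cells were seeded at 2 × 10^5 cells/mL and grown 24 h at 37 °C, 5% CO2, to monolayers. Bi-fold dilutions in DMEM were applied for 72 h. Read by daily microscopy for morphology and by trypan blue (0.4%) viable counts. CC50 taken as the concentration giving 50% of untreated-cell OD492.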
# Hsp90α = Hsp90α (Homo sapiens, UniProt P07900); test: Hsp90α; type: biochemical
# In short: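 AlphaScreen kit assay for Hsp90α C-terminal binding to PPID. Hsp90α was diluted to 1.5 ng/μL in assay buffer and premixed with test compound. The reaction was started with PPID diluted to 10 ng/μL and run 30 min at room temperature. Glutathione acceptor beads were added for 30 min, then streptavidin donor beads for 1 h, and Alpha counts read. Triplicate; percent inhibition calculated against control.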
# Chain of Hsp90α (P07900 535-732 limits assumed): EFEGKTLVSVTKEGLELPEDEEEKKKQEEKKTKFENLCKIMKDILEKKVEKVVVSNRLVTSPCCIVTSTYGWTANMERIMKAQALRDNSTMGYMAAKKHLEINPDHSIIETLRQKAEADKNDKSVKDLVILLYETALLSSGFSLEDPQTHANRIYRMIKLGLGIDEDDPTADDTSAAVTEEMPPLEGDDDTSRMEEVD
Structure (SMILES),"mean % of reduction, herpes simplex virus [1] [%]","mean % of reduction, CBV4 (coxsackievirus B4 (CBV4)) [%]","mean % of reduction, HAV HM 175 [2] [%]","mean % of reduction, HCVcc genotype 4 [3] [%]","mean % of reduction, adenovirus type 7 [4] [%]",zone of inhibition at 15000 µg/mL (S. aureus (ATCC:6538) [5]) [mm],zone of inhibition at 15000 µg/mL (S. mutans (ATCC:25175) [6]) [mm],"diameter of the IZ, C. albicans (ATCC:10231) (C. albicans (ATCC:10231))",other results
"CSc1c(-c2nc3ccccc3s2)c(N)n(NS(=O)(=O)c2ccc(C)cc2)c(=O)c1C#N [8b, N-(6-Amino-5-(benzo[d]thiazol-2-yl)-3-cyano-4-(methylthio)-2-oxopyridin-1(2H)-yl)-4-methylbenzenesulfonamide]",33.3 ± 0.25,30.0 ± 0.15,36.7 ± 0.30,26.7 ± 0.25,20.0 ± 0.20,19.3 ± 1,10.7 ± 0.5,–,MIC (K. pneumonia (ATCC:4415) [7]): 125 µg/mL; MIC (S. aureus (ATCC:6538) [8]): 1000 µg/mL; MIC (S. mutans (ATCC:25175) [9]): 250 µg/mL; IC50 [10]: 2830 nM; inhibition at 0.01 µg/mL [10]: 19.9%; inhibition at 0.1 µg/mL [10]: 40.8%; inhibition at 1 µg/mL [10]: 50.4%; inhibition at 10 µg/mL [10]: 57.7%
"CSc1c(-c2nc3ccccc3[nH]2)c(N)n(NS(=O)(=O)c2ccccc2)c(=O)c1C#N [13a, N-(6-Amino-5-(1H-benzo[d]imidazol-2-yl)-3-cyano-4-(methylthio)-2-oxopyridin-1(2H)-yl)benzenesulfonamide]",20.0 ± 0.30,20.0 ± 0.10,13.3 ± 0.10,20.0 ± 0.15,10.0 ± 0.10,30 ± 1,–,22.0 ± 0.5 mm,–
"N#Cc1cc(C#N)c(=O)n(NS(=O)(=O)c2ccccc2)c1N [15a, N-(6-Amino-3,5-dicyano-2-oxopyridin-1(2H)-yl)benzenesulfonamide]",–,–,–,–,–,–,–,19.6 ± 2.0 mm,–
"CCSc1c(-c2nc3ccccc3s2)c(N)n(NS(=O)(=O)c2ccccc2)c(=O)c1C#N [8c, N-(6-Amino-5-(benzo[d]thiazol-2-yl)-3-cyano-4-(ethylthio)-2-oxopyridin-1(2H)-yl)benzenesulfonamide]",10.0 ± 0.15,13.3 ± 0.10,10.0 ± 0.15,16.7 ± 0.15,10.0 ± 0.15,24.5 ± 0.7,21.3 ± 1.1,–,–
"CCSc1c(-c2nc3ccccc3s2)c(N)n(NS(=O)(=O)c2ccc(C)cc2)c(=O)c1C#N [8d, N-(6-Amino-5-(benzo[d]thiazol-2-yl)-3-cyano-4-(ethylthio)-2-oxopyridin-1(2H)-yl)-4-methylbenzenesulfonamide]",–,–,–,–,–,29.9 ± 0.6,12.5 ± 1,–,–
"CCSC(SCC)=C(C#N)c1nc2ccccc2s1 [3b, 2-(Benzo[d]thiazol-2-yl)-3,3-bis(ethylthio)acrylonitrile]",26.7 ± 0.20,20.0 ± 0.20,40.0 ± 0.30,20.0 ± 0.25,30.0 ± 0.30,–,–,–,–
"CSc1c(-c2nc3ccccc3s2)c(N)n(NS(=O)(=O)c2ccccc2)c(=O)c1C#N [8a, N-(6-Amino-5-(benzo[d]thiazol-2-yl)-3-cyano-4-(methylthio)-2-oxopyridin-1(2H)-yl)benzenesulfonamide]",30.0 ± 0.25,–,–,20.0 ± 0.10,–,25.8 ± 0.5,19.8 ± 1,–,–
"Cc1ccc(S(=O)(=O)Nn2c(N)c(C#N)cc(C#N)c2=O)cc1 [15b, N-(6-Amino-3,5-dicyano-2-oxopyridin-1(2H)-yl)-4-methylbenzenesulfonamide]",30.0 ± 0.30,40.0 ± 0.20,20.0 ± 0.10,33.3 ± 0.10,13.3 ± 0.50,–,–,no activity,"diameter of the IZ, E. coli (ATCC:3008) (E. coli (ATCC:3008)): no activity; diameter of the IZ, K. pneumonia (ATCC:4415) (K. pneumonia (ATCC:4415) [11]): no activity; diameter of the IZ, P. aeruginosa (ATCC:27853) [12]: no activity; diameter of the IZ, S. aureus (ATCC:6538) (S. aureus (ATCC:6538) [5]): no activity; diameter of the IZ, S. mutans (ATCC:25175) (S. mutans (ATCC:25175) [6]; 15 mg/mL, 100 μL per well, mm ± SD): no activity"
"Nc1nc2c(ncn2COCCO)c(=O)[nH]1 [acyclovir, reference compound]",–,–,–,–,–,–,–,–,"IC50 ([1]; Human alphaherpesvirus 1, Vero): 0.7 µg/mL; CC50 at 72 h [13]: 2.8 µg/mL; inhibition at 0.1 µg/mL (Hsp90α; read-out: percentage inhibition of Hsp90α at 0.1 (μg/mL)): 11.2%; inhibition at 10 µg/mL (Hsp90α; read-out: percentage inhibition of Hsp90α at 10 (μg/mL)): 52.3%; inhibition at 100 µg/mL (Hsp90α; read-out: percentage inhibition of Hsp90α at 100 (μg/mL)): 84.1%"
"CSc1c(-c2nc3ccccc3[nH]2)c(N)n(NS(=O)(=O)c2ccc(C)cc2)c(=O)c1C#N [13b, N-(6-Amino-5-(1H-benzo[d]imidazol-2-yl)-3-cyano-4-(methylthio)-2-oxopyridin-1(2H)-yl)-4-methylbenzenesulfonamide]",–,–,–,–,–,28.9 ± 0.7,–,21.0 ± 0.1 mm,–
"CC1(C)S[C@@H]2[C@H](NC(=O)[C@H](N)c3ccccc3)C(=O)N2[C@H]1C(=O)O [ampicillin, reference compound]",–,–,–,–,–,32 ± 0.5,22 ± 0.5,–,MIC (S. aureus (ATCC:6538) [8]): 62.5 µg/mL; MIC (S. mutans (ATCC:25175) [9]): 62.5 µg/mL
"Nc1n[nH]c2c(-c3nc4ccccc4s3)c(N)n(NS(=O)(=O)c3ccccc3)c(=O)c12 [9a, N-(3,6-Diamino-7-(benzo[d]thiazol-2-yl)-4-oxo-1H-pyrazolo[4,3-c]pyridin-5(4H)-yl)benzenesulfonamide]",20.0 ± 0.15,13.3 ± 0.10,10.0 ± 0.10,13.3 ± 0.10,10.0 ± 0.10,34 ± 1,13.9 ± 0.5,–,"diameter of the IZ, S. aureus (ATCC:6538) (S. aureus (ATCC:6538) [5]): 34.0 ± 1.0 mm; MIC (S. aureus (ATCC:6538) [8]): 125 µg/mL; MIC (S. mutans (ATCC:25175) [9]): 1000 µg/mL; IC50 [10]: 1540 nM; inhibition at 0.01 µg/mL [10]: 22.6%; inhibition at 0.1 µg/mL [10]: 33.8%; inhibition at 1 µg/mL [10]: 53.6%; inhibition at 10 µg/mL [10]: 68.4%"
"Cc1ccc(S(=O)(=O)Nn2c(N)c(-c3nc4ccccc4s3)c3[nH]nc(N)c3c2=O)cc1 [9b, N-(3,6-Diamino-7-(benzo[d]thiazol-2-yl)-4-oxo-1H-pyrazolo[4,3-c]pyridin-5(4H)-yl)-4-methylbenzenesulfonamide]",–,–,–,–,–,–,–,24.3 ± 0.5 mm,"diameter of the IZ, E. coli (ATCC:3008) (E. coli (ATCC:3008)): 15.0 ± 0.5 mm"
